Reference: paper PMC4068216 (ACS Chemical Biology, 2014)
Blank lines part the entries; values can stand above or below the molecule they belong to.

What was measured:
[1] = molecular target: T1, LAT3 (Homo sapiens, UniProt O75387); experiment: [3H]-L-leucine uptake assay in LNCaP cells; format: cell-based
T1 sequence (O75387 1-559): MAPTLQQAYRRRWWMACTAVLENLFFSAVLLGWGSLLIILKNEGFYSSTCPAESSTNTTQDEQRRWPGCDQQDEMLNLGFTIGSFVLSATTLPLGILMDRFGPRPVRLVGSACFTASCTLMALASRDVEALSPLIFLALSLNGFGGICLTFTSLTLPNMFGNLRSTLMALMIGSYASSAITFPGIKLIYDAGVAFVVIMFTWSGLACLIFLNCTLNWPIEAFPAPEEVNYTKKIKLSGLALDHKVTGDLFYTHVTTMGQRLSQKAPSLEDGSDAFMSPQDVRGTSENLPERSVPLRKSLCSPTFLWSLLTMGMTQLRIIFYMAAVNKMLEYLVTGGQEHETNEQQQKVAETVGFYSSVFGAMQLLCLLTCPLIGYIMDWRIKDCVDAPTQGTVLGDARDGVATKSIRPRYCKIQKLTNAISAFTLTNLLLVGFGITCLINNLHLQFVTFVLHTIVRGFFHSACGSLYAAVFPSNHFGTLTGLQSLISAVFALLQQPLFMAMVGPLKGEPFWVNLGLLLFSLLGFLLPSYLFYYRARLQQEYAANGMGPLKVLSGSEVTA
Outline: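 Dose–response: LNCaP cells (3 × 10^4/well) took up 0.3 μCi [3H]-L-leucine (200 nM) in leucine-free RPMI with 10% dialysed FBS for 15 min at 37 °C. Screen: 10^4 cells/well in HBSS with 10% dialysed FBS and 50 mM L-glutamine, added onto preloaded fractions, n = 1 per fraction. Controls were 0.5% DMSO and 10 mM BCH. Cells were filter-harvested for scintillation counting.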

[2] = system: LNCaP cells; experiment: BrdU incorporation assay in LNCaP cells; format: cell-based, human; details: BCH 10 mM, ESK242 and ESK246 50 μM, 22 h then BrdU 2 h
Outline: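 LNCaP cells (2 × 10^5 per 6-well) adhered overnight, were serum-starved, then exposed to test compound, DMSO vehicle or BCH for 22 h. BrdU (150 μg/mL) was added for a further 2 h. Cells were detached, fixed and stained with APC anti-BrdU (1:50) and 7-AAD, then analysed by flow cytometry. Three separate experiments; one-way ANOVA.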

[3] = system: LAT1; details: only tested on LAT1 and LAT2; cited from earlier work
[4] = system: HT-29 colorectal adenocarcinoma cell; details: in vitro and in vivo; cited from earlier work
[5] = substrate: CC(C)C[C@H](N)C(=O)O; experiment: [3H]-L-leucine uptake in Xenopus laevis oocytes expressing LAT3; format: cell-based, human; details: other: no inhibitor, pH 7.5

IC50 [1]: 4.06 ± 0.0011 mM
leucine uptake ([1]; high-throughput screen, positive control 10 mM, LNCaP cells): 30–40 % of control
Molecule: NC1(C(=O)O)CC2CCC1C2 (stereo not shown) [BCH, 2-aminobicyclo[2.2.1]heptane-2-carboxylic acid]
BrdU incorporation [2]: 14.7%
BrdU incorporation relative to control [2]: 51.6 % of control

Molecule: Nc1cc(COc2c(Cl)cc(C[C@H](N)C(=O)O)cc2Cl)c2oc(-c3ccccc3)nc2c1 [JPH203/KYT-0353]
selectivity, LAT1 versus LAT2 [3]: selectivity for LAT1-mediated transport
HT-29 cell growth [4]: suppression of HT-29 colorectal adenocarcinoma cell growth in vitro and in vivo

B1: LAT3 (Homo sapiens) (protein)
chain: T1 sequence (O75387 1-559)
Km [5]: 6.3 ± 0.5 mM
